# “And” between values parts separate entries of the source, which are not always exact repeats. Identical values can stand only once.
# System: U2OS
# Experiment: Multiplex assay against U2OS
# Format: toxicity, cell-based
# Details: human
# Procedure, shortened: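 Per cents of healthy-nucleus cells form the tubulin, mitochondrial-mass and membrane-permeability phenotype values. Live cells were stained at seeding with Hoechst33342, BioTracker Green Microtubule Cytoskeleton Dye, MitoTracker Red and Annexin V Alexa Fluor 680. After compound addition they were imaged on a CQ1 microscope at 37°C and 5% CO2, and CellPathfinder machine-learning gating split them into Hoechst high-intensity objects or normal cells, normal cells into healthy, pyknosed or fragmented nuclei, and pyknosed cells into mitotic or apoptotic.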
# [1] = 12 h, 1 µM, compound concentration 1 uM
# [2] = 12 h, 10 µM, compound concentration 10 uM
# [3] = 24 h, 1 µM, compound concentration 1 uM
# [4] = 24 h, 10 µM, compound concentration 10 uM
# [5] = 48 h, 1 µM, compound concentration 1 uM
# [6] = 48 h, 10 µM, compound concentration 10 uM
smiles,measurement,setting,value
O=C(O)C(F)(F)F.O=C1NC(=O)/C(=C/c2c[nH]c(=O)c(-c3ccc(N4CCNCC4)nc3)c2)S1,Population Apoptotic (%),[1],42.86% and 38.46%
same,Population Fragmented Nuclei (%),[1],1.89% and 1.93%
same,Population Healthy Nuclei (%),[1],92.45% and 85.51%
same,Population Hoechst High Intensity Objects (%),[1],0%
same,Population Membrane Permeable-Phenotype (%),[1],0.29% and 4.52%
same,Population Mitochondria Different-Phenotype (%),[1],0.29% and 6.21%
same,Population Mitotic Cells (%),[1],57.14% and 61.54%
same,Population Normal (%),[1],100%
same,Population Pyknosed Nuclei (%),[1],5.66% and 12.56%
same,Population Tubulin-Different-Phenotype (%),[1],0.58% and 2.82%
same,Total Cell Count,[1],371 and 207
same,Population Apoptotic (%),[2],25% and 60%
same,Population Fragmented Nuclei (%),[2],1.57% and 2.75%
same,Population Healthy Nuclei (%),[2],90.03% and 86.26%
same,Population Hoechst High Intensity Objects (%),[2],0%
same,Population Membrane Permeable-Phenotype (%),[2],2.62% and 4.46%
same,Population Mitochondria Different-Phenotype (%),[2],0.29% and 5.73%
same,Population Mitotic Cells (%),[2],75% and 40%
same,Population Normal (%),[2],100%
same,Population Pyknosed Nuclei (%),[2],8.4% and 10.99%
same,Population Tubulin-Different-Phenotype (%),[2],1.17% and 1.27%
same,Total Cell Count,[2],381 and 182
same,Population Apoptotic (%),[3],38.46% and 27.27%
same,Population Fragmented Nuclei (%),[3],0.79% and 0.38%
same,Population Healthy Nuclei (%),[3],94.08% and 86.92%
same,Population Hoechst High Intensity Objects (%),[3],0%
same,Population Membrane Permeable-Phenotype (%),[3],0.42% and 3.98%
same,Population Mitochondria Different-Phenotype (%),[3],0.21% and 3.98%
same,Population Mitotic Cells (%),[3],61.54% and 72.73%
same,Population Normal (%),[3],100%
same,Population Pyknosed Nuclei (%),[3],5.13% and 12.69%
same,Population Tubulin-Different-Phenotype (%),[3],0.42% and 1.33%
same,Total Cell Count,[3],507 and 260
same,Population Apoptotic (%),[4],40.62% and 57.89%
same,Population Fragmented Nuclei (%),[4],2.9% and 4.85%
same,Population Healthy Nuclei (%),[4],90.91% and 86.78%
same,Population Hoechst High Intensity Objects (%),[4],0%
same,Population Membrane Permeable-Phenotype (%),[4],3.19% and 4.06%
same,Population Mitochondria Different-Phenotype (%),[4],0.21% and 4.57%
same,Population Mitotic Cells (%),[4],59.38% and 42.11%
same,Population Normal (%),[4],100%
same,Population Pyknosed Nuclei (%),[4],6.19% and 8.37%
same,Population Tubulin-Different-Phenotype (%),[4],1.49% and 0.51%
same,Total Cell Count,[4],517 and 227
same,Population Apoptotic (%),[5],51.47% and 41.86%
same,Population Fragmented Nuclei (%),[5],2% and 1.49%
same,Population Healthy Nuclei (%),[5],90.84% and 89.38%
same,Population Hoechst High Intensity Objects (%),[5],0%
same,Population Membrane Permeable-Phenotype (%),[5],0.93% and 3.09%
same,Population Mitochondria Different-Phenotype (%),[5],0.12% and 2.14%
same,Population Mitotic Cells (%),[5],48.53% and 58.14%
same,Population Normal (%),[5],100%
same,Population Pyknosed Nuclei (%),[5],7.16% and 9.13%
same,Population Tubulin-Different-Phenotype (%),[5],1.04% and 1.66%
same,Total Cell Count,[5],950 and 471
same,Population Apoptotic (%),[6],38.82% and 45.95%
same,Population Fragmented Nuclei (%),[6],2.93% and 2.98%
same,Population Healthy Nuclei (%),[6],88.48% and 87.84%
same,Population Hoechst High Intensity Objects (%),[6],0.1% and 0%
same,Population Membrane Permeable-Phenotype (%),[6],1.48% and 3.39%
same,Population Mitochondria Different-Phenotype (%),[6],0% and 1.98%
same,Population Mitotic Cells (%),[6],61.18% and 54.05%
same,Population Normal (%),[6],99.9% and 100%
same,Population Pyknosed Nuclei (%),[6],8.59% and 9.18%
same,Population Tubulin-Different-Phenotype (%),[6],0.68% and 1.69%
same,Total Cell Count,[6],991 and 403
Cc1nc2ccc(Oc3ccc(F)cc3)cc2c(=O)n1C[C@H]1CCCN(C(C)C)C1.Cl,Population Apoptotic (%),[1],83% and 60%
same,Population Fragmented Nuclei (%),[1],25% and 14%
same,Population Healthy Nuclei (%),[1],64% and 81%
same,Population Hoechst High Intensity Objects (%),[1],3% and 1%
same,Population Membrane Permeable-Phenotype (%),[1],9% and 17%
same,Population Mitochondria Different-Phenotype (%),[1],3% and 7%
same,Population Mitotic Cells (%),[1],16% and 40%
same,Population Normal (%),[1],96% and 98%
same,Population Pyknosed Nuclei (%),[1],10% and 4%
same,Population Tubulin-Different-Phenotype (%),[1],7% and 9%
same,Total Cell Count,[1],244 and 125
same,Population Apoptotic (%),[2],65% and 78%
same,Population Fragmented Nuclei (%),[2],25% and 24%
same,Population Healthy Nuclei (%),[2],59% and 58%
same,Population Hoechst High Intensity Objects (%),[2],3% and 4%
same,Population Membrane Permeable-Phenotype (%),[2],58% and 25%
same,Population Mitochondria Different-Phenotype (%),[2],61% and 75%
same,Population Mitotic Cells (%),[2],35% and 21%
same,Population Normal (%),[2],96% and 95%
same,Population Pyknosed Nuclei (%),[2],15% and 17%
same,Population Tubulin-Different-Phenotype (%),[2],63% and 47%
same,Population Apoptotic (%),[3],78% and 80%
same,Population Fragmented Nuclei (%),[3],23% and 21%
same,Population Healthy Nuclei (%),[3],65% and 71%
same,Population Hoechst High Intensity Objects (%),[3],4% and 2%
same,Population Membrane Permeable-Phenotype (%),[3],7% and 11%
same,Population Mitochondria Different-Phenotype (%),[3],5% and 9%
same,Population Mitotic Cells (%),[3],21% and 20%
same,Population Normal (%),[3],95% and 97%
same,Population Pyknosed Nuclei (%),[3],10% and 6%
same,Population Tubulin-Different-Phenotype (%),[3],4% and 8%
same,Total Cell Count,[3],276 and 146
same,Population Apoptotic (%),[4],77% and 76%
same,Population Fragmented Nuclei (%),[4],25% and 22%
same,Population Healthy Nuclei (%),[4],57% and 52%
same,Population Hoechst High Intensity Objects (%),[4],4% and 6%
same,Population Membrane Permeable-Phenotype (%),[4],37% and 22%
same,Population Mitochondria Different-Phenotype (%),[4],63% and 62%
same,Population Mitotic Cells (%),[4],22% and 23%
same,Population Normal (%),[4],95% and 93%
same,Population Pyknosed Nuclei (%),[4],16% and 24%
same,Population Tubulin-Different-Phenotype (%),[4],47% and 40%
same,Population Apoptotic (%),[5],84% and 93%
same,Population Fragmented Nuclei (%),[5],19%
same,Population Healthy Nuclei (%),[5],69% and 72%
same,Population Hoechst High Intensity Objects (%),[5],1% and 0%
same,Population Membrane Permeable-Phenotype (%),[5],7%
same,Population Mitochondria Different-Phenotype (%),[5],5%
same,Population Mitotic Cells (%),[5],15% and 6%
same,Population Normal (%),[5],98% and 99%
same,Population Pyknosed Nuclei (%),[5],10% and 7%
same,Population Tubulin-Different-Phenotype (%),[5],4% and 6%
same,Total Cell Count,[5],371 and 213
same,Population Apoptotic (%),[6],77% and 88%
same,Population Fragmented Nuclei (%),[6],29%
same,Population Healthy Nuclei (%),[6],54% and 51%
same,Population Hoechst High Intensity Objects (%),[6],5% and 8%
same,Population Membrane Permeable-Phenotype (%),[6],29% and 27%
same,Population Mitochondria Different-Phenotype (%),[6],36% and 41%
same,Population Mitotic Cells (%),[6],22% and 11%
same,Population Normal (%),[6],94% and 91%
same,Population Pyknosed Nuclei (%),[6],16% and 19%
same,Population Tubulin-Different-Phenotype (%),[6],23% and 35%
